# Screening results: PubChem, Johns Hopkins Ion Channel Center
# MrgX1 allo act: allosterically activates human MrgX1 receptor signaling | Q96LB2 | MrgX1-HEK293, Fluo-4 calcium flux, FDSS; active compounds read high | B-score at 10 µM | actives 0.63% (n = 310,000) | AID 588675;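 active means plate-corrected calcium response at least 3 library SD above typical, normal starting fluorescence, not activating the receptor alone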;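 further: compound read alongside a low EC10 to EC30 dose of BAM8-22 agonist; peak minus trough fluorescence over baseline measured at the second addition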
# Target sequence (Q96LB2 whole entry, looked up): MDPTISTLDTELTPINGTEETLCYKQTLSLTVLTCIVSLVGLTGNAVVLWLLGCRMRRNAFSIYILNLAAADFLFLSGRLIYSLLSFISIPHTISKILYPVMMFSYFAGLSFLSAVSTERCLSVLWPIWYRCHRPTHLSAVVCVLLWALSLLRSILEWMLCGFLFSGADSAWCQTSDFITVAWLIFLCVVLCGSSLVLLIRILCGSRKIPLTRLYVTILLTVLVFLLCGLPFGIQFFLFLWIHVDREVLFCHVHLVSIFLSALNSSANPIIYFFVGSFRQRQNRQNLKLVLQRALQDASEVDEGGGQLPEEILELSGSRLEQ
# RGS4 block: inhibitors of human RGS4; HEK293 M3R/RGS4 inducible, Fluo-4 calcium flux; active compounds read high; triggered by carbachol at its EC20; B-score at 10 µM; actives 0.45% (n = 310,000);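 active means B-score, a plate-corrected calcium signal, over three deviations above library mean, with baseline fluorescence within five deviations of library mean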;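 further: RGS4 expression induced by doxycycline in cells with stable M3 receptor; B-score is computed from the integrated fluorescence ratio over baseline after carbachol; higher B-score means a larger calcium signal and so more RGS4 inhibition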
# Target sequence (P49798 whole entry, looked up): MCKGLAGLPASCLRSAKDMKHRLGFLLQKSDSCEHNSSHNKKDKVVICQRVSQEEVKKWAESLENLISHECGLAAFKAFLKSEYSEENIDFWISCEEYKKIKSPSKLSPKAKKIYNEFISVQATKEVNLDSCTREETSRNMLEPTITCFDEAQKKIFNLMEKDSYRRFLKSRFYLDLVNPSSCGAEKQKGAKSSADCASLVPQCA
# MrgX1 agonist: agonists of human MrgX1 receptor; actives 0.44% (n = 310,000); B-score at 10 µM; MrgX1-HEK293 cells, Fluo-4 calcium fluorescence, agonist mode; active compounds read high;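 active means calcium response B-score plate-corrected fluorescence ratio at least 3 library SD, with starting fluorescence B-score inside 5 SD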
#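 Material – MrgX1-expressing HEK293 cells · Input – 15,000 cells seeded per well · Dosing – compound as first of three additions · Times – overnight seeding, then 1 h dark dye loading · Measured by – kinetic Fluo-4 NW fluorescence of intracellular calcium · Read-out – B-scored fluorescence response ratio · Benchmarks – positive and negative control wells on each plate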
# Kir21 inh: inhibitors of mouse Kir2.1 inward-rectifier potassium channel. actives 0.85% (n = 310,000). P35561. HEK293-Kir2.1, FluxOR thallium flux fluorescence; active compounds read low. B-score at 10 µM;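 active means fluorescence ratio B-score at or below minus 3 SD of library scores, with starting-brightness B-score within 2 SD, cut at about -4.2 in these data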;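 further: channel flux triggered by added potassium and thallium sulfate stimulus; B-score of peak minus minimum fluorescence over baseline after thallium stimulus; more negative B-score means stronger Kir2.1 block with less thallium influx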
# MrgX1 antagonist: human MrgX1 receptor antagonism, primary screen. Q96LB2. MRGX1-HEK293 calcium flux, Fluo-4, BAM8-22 antagonism; active compounds read low. B-score at 10 µM. actives 1.3% (n = 310,000). AID 588676;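 active means calcium-response B-score plate-corrected more than 3 library SD below zero, starting fluorescence within 5 deviations, no agonist response on first addition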;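 further: peak minus trough fluorescence over baseline after final BAM8-22 challenge near maximal dose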
# RGS4 pot: potentiators or activators of RGS4. HEK293 M3R/inducible RGS4, carbachol calcium flux Fluo4; active compounds read low. B-score at 10 µM. actives 0.92% (n = 310,000). AID 463111;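 active means B-score of the integrated calcium signal more than 4 SD below the library mean, with starting fluorescence not abnormally high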;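 further: negative B-score means reduced calcium response which marks RGS4 activation or potentiation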
#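 test system = M3R-expressing HEK293 line, RGS4 induced by doxycycline | probe or stimulus = carbachol at ECmax as muscarinic agonist stimulus | timing = dye loading 30 min 37 °C, buffer rest 30 min RT | signal = calcium dye Fluo4 fluorescence | evaluation = B score from integrated fluorescence ratio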
# MrgX1 PAM conf: human MrgX1 positive allosteric modulation, re-confirmation; MrgX1-HEK293, Fluo-4 calcium fluorescence, FDSS; actives 13% (n = 1,200); activation (ratio percentage), % at 10 µM; shares compounds with MrgX1 allo act;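 active means ratio at least 3 SD above the weak peptide control, stable starting fluorescence, no direct agonism earlier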;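 further: compound followed by low BAM8-22 agonist challenge near EC20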
# MrgX1 antag conf: reconfirmed antagonist of human MrgX1 receptor signaling; shares compounds with MrgX1 antagonist; MrgX1-HEK293, BAM8-22 calcium flux, Fluo-4; active compounds read low; remaining BAM8-22 calcium response % of control (active compounds read low), % at 10 µM; actives 19% (n = 2,300); AID 602420;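 active means remaining agonist calcium response no higher than 100% minus 3 SD of agonist-only control wells, with starting fluorescence near control levels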;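 further: agonist BAM8-22 given at a near maximal EC90 to ECmax level; peak minus minimum fluorescence divided by baseline after agonist addition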
# HEK293 Ca flux: MrgX1 antagonist counter-screen hit in parental HEK293 cells; Fluo-4 calcium fluorescence, FDSS; fluorescence ratio F(max-min)/F0 at 10 µM; shares compounds with MrgX1 antagonist; actives 2% (n = 4,000);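 active means duplicate-averaged calcium fluorescence ratio at least three times the standard deviation of buffer wells, a nonspecific response in parental cells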
# HEK293 Ca counter: activity in parental HEK293 cells without MrgX1; shares compounds with MrgX1 antagonist; parental HEK293 calcium flux, Fluo-4 fluorescence ratio; active compounds read high; fluorescence ratio F(max-min)/F0 at 10 µM; actives 0.4% (n = 4,000); AID 624114;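 active means calcium fluorescence ratio, averaged over duplicates, at least 3 SD of the buffer-well ratio, meaning a nonspecific response in receptor-free cells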;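 further: untransfected parental HEK293 lacking MrgX1 used as counterscreen for MrgX1 allosteric activators; fluorescence change taken during the second addition on a kinetic imager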
# HEK293 Ca cntr2: activity in parental HEK293 cells lacking MrgX1 receptor. Fluo-4 calcium fluorescence (FDSS); active compounds read high. shares compounds with MrgX1 antagonist. actives 8.7% (n = 4,000). fluorescence ratio F(max-min)/F0 at 10 µM;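 active means calcium fluorescence ratio at least three times the spread of buffer wells, meaning a non-specific response in parental cells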
# * = called active by the depositor; i = inactive; . = not tested or not shown. This is a sample that favours compounds with a hit; in the whole collection about 4.1% have one here.
SMILES,MrgX1 allo act,RGS4 block,MrgX1 agonist,Kir21 inh,MrgX1 antagonist,RGS4 pot,MrgX1 PAM conf,HEK293 Ca flux,HEK293 Ca counter,HEK293 Ca cntr2,others
CN(C)CCCN(C(=O)c1cc(-c2cccs2)nc2ccccc12)c1nc2c(F)cccc2s1,i,i,i,0.16,i,i,.,.,.,.,
O=C1c2cccc3c([N+](=O)[O-])ccc(c23)C(=O)N1c1nccs1,i,i,i,-0.02,i,i,.,.,.,.,
CC(C)N(C(=O)COc1ccc(Br)cc1Cl)C(C)C,21.2*,i,i,-0.15,i,i,6.4%*,i,i,i,
O=C(CNCc1ccccc1)NC1C2CC3CC(C2)CC1C3 (centres undefined),i,i,i,-0.34,i,i,.,.,.,.,
CCOC(=O)c1cnc(-c2ccccc2)nc1N,10.1*,i,i,-0.07,i,i,i,i,i,i,
O=C(NC(=S)Nc1ccccc1)c1ccc(-c2ccccc2)cc1,i,i,i,-0.52,i,i,.,.,.,.,
CCOC(=O)CN1C(=O)N[C@@H](c2ccccc2)C(C(=O)OC)=C1C,i,.,i,.,i,.,.,.,.,.,
CSc1nccc(Nc2ccccc2)c1C#N,15.5*,i,i,0.32,i,i,8.6%*,i,i,i,
Cc1ccc(Nc2nc(-c3cccnc3)cs2)cc1C,6.52*,i,i,-0.59,i,i,i,i,i,i,
CCOC(=O)C1C(=O)NC(c2ccccc2)=NC1c1ccc(OC)cc1 (centres undefined),12*,i,i,2.32,i,i,i,i,i,i,
COc1ccc(-c2csc(=NCCO)n2-c2ccccc2)cc1,8.75*,i,i,2.42,-5.76*,i,19.9%*,i,i,i,MrgX1 antag conf=i
Oc1cccc(-c2nc3ccc4ccccc4c3c3c2CCC3)c1,i,i,i,-0.08,i,i,.,.,.,.,
CC(C)(C)Sc1ccc2nc3c(n2c1)CCCC3,16.4*,i,i,1.19,i,i,i,i,i,i,
COC(=O)c1cc(C(=O)OC)n(Cc2ccc(F)cc2)c1C,6.53*,i,i,-1.26,i,i,i,i,i,i,
CCN(C(=O)CSc1nc2cc(C(F)(F)F)ccc2n1Cc1ccccc1)C1CCS(=O)(=O)C1 (centres undefined),i,i,i,-0.93,i,i,.,.,.,.,
O=C(NCc1ccc(F)cc1)C1CCN(S(=O)(=O)c2ccc3c(c2)OCCCO3)CC1,i,i,i,-2.18,i,i,.,.,.,.,
COCCN1CCN(Cc2nc(C3(c4ccc(C)cc4)CCCC3)no2)CC1,9*,i,i,-2.09,i,i,i,i,i,i,
Nc1nc(Nc2ccccc2Br)nc(C(F)(F)F)n1,9.09*,i,i,-0.38,i,i,i,i,i,i,
CCn1c(=O)c(=O)n(CC)c2cc(S(=O)(=O)Nc3ccc(C)cc3)ccc21,11.3*,i,i,-1.1,i,i,i,i,i,i,
CC(CCc1ccccc1)NC(=O)Cc1ccccc1 (centres undefined),i,i,i,-1.9,i,i,.,.,.,.,
